According to ChEMBL document CHEMBL1255300, “Pharmacodynamics of the antibacterial effect and emergence of resistance to tomopenem, formerly RO4908463/CS-023, in an in vitro pharmacokinetic model of Staphylococcus aureus infection” (Antimicrob Agents Chemother, 2008):

Legend:
Assay type in all cases: functional
Staphylococcus aureus [1] = experiment: Antibacterial activity against methicillin-resistant Staphylococcus aureus 33922 infected in in vitro pharmacokinetic model assessed as reduction in viable count at 3 mg/ml after 24 hrs using 10^6 CFU/ml inoculum
Staphylococcus aureus [2] = experiment: Antibacterial activity against methicillin-resistant Staphylococcus aureus 33922 infected in in vitro pharmacokinetic model assessed as time required to 99.9% killing at 3 mg/ml using 10^6 CFU/ml inoculum
Staphylococcus aureus [3] = experiment: AUBKC (0 to 24 hrs) in methicillin-resistant Staphylococcus aureus 33922 infected in in vitro pharmacokinetic model at 3 mg/ml using 10^6 CFU/ml inoculum
In short: (§1)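 Run in a single-compartment in vitro PK model at 37°C in 10% MHB, flow 47.9 ml/h, 10^6 CFU/ml inoculum. Viable counts over 48 h. AUBKC 0-24 and 0-48 h by log-linear trapezoidal rule, at least triplicate.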

Staphylococcus aureus [4] = experiment: AUBKC (0 to 24 hrs) in methicillin-resistant Staphylococcus aureus 33827 infected in in vitro pharmacokinetic model at 3 mg/ml using 10^6 CFU/ml inoculum; in short: as §1
Staphylococcus aureus [5] = experiment: Antibacterial activity against methicillin-resistant Staphylococcus aureus 33827 infected in in vitro pharmacokinetic model assessed as reduction in viable count at 3 mg/ml after 36 hrs using 10^6 CFU/ml inoculum
Staphylococcus aureus [6] = experiment: Antibacterial activity against methicillin-resistant Staphylococcus aureus 33922 infected in in vitro pharmacokinetic model assessed as reduction in viable count at 3 mg/ml after 48 hrs using 10^6 CFU/ml inoculum
Staphylococcus aureus [7] = experiment: Antibacterial activity against methicillin-resistant Staphylococcus aureus 33827 infected in in vitro pharmacokinetic model assessed as time required to 99% killing at 3 mg/ml using 10^6 CFU/ml inoculum
Staphylococcus aureus [8] = experiment: AUBKC (0 to 48 hrs) in methicillin-resistant Staphylococcus aureus 33827 infected in in vitro pharmacokinetic model at 3 mg/ml using 10^6 CFU/ml inoculum; in short: as §1
Staphylococcus aureus [9] = experiment: Antibacterial activity against methicillin-resistant Staphylococcus aureus 33922 infected in in vitro pharmacokinetic model assessed as reduction in viable count at 3 mg/ml after 36 hrs using 10^6 CFU/ml inoculum
Staphylococcus aureus [10] = experiment: Antibacterial activity against methicillin-resistant Staphylococcus aureus 33815 infected in in vitro pharmacokinetic model assessed as reduction in viable count at 3 mg/ml after 24 hrs using 10^6 CFU/ml inoculum
In short: (§2)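 Single-compartment model in 10% MHB at 37°C with 10^6 CFU/ml inoculum. Log change in count from time 0 and times to 99%/99.9% kill from serial spiral-plate counts; at least triplicate.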

Staphylococcus aureus [11] = experiment: AUBKC (0 to 48 hrs) in methicillin-resistant Staphylococcus aureus 33815 infected in in vitro pharmacokinetic model at 3 mg/ml using 10^6 CFU/ml inoculum; in short: as §1
Staphylococcus aureus [12] = experiment: Antibacterial activity against methicillin-resistant Staphylococcus aureus 33815 infected in in vitro pharmacokinetic model assessed as reduction in viable count at 3 mg/ml after 48 hrs using 10^6 CFU/ml inoculum; in short: as §2
Staphylococcus aureus [13] = experiment: Antibacterial activity against methicillin-resistant Staphylococcus aureus 33827 infected in in vitro pharmacokinetic model assessed as reduction in viable count at 3 mg/ml after 48 hrs using 10^6 CFU/ml inoculum
Staphylococcus aureus [14] = experiment: Antibacterial activity against methicillin-resistant Staphylococcus aureus 33827 infected in in vitro pharmacokinetic model assessed as reduction in viable count at 3 mg/ml after 24 hrs using 10^6 CFU/ml inoculum
Staphylococcus aureus [15] = experiment: Antibacterial activity against methicillin-resistant Staphylococcus aureus 33922 infected in in vitro pharmacokinetic model assessed as time required to 99% killing at 3 mg/ml using 10^6 CFU/ml inoculum
Staphylococcus aureus [16] = experiment: Antibacterial activity against methicillin-resistant Staphylococcus aureus 33827 infected in in vitro pharmacokinetic model assessed as time required to 99.9% killing at 3 mg/ml using 10^6 CFU/ml inoculum
Staphylococcus aureus [17] = experiment: Antibacterial activity against methicillin-resistant Staphylococcus aureus 33815 infected in in vitro pharmacokinetic model assessed as reduction in viable count at 3 mg/ml after 12 hrs using 10^6 CFU/ml inoculum; in short: as §2
Staphylococcus aureus [18] = experiment: AUBKC (0 to 24 hrs) in methicillin-resistant Staphylococcus aureus 33815 infected in in vitro pharmacokinetic model at 3 mg/ml using 10^6 CFU/ml inoculum; in short: as §1
Staphylococcus aureus [19] = experiment: Antibacterial activity against methicillin-resistant Staphylococcus aureus 33827 infected in in vitro pharmacokinetic model assessed as reduction in viable count at 3 mg/ml after 12 hrs using 10^6 CFU/ml inoculum
Staphylococcus aureus [20] = experiment: Antibacterial activity against methicillin-resistant Staphylococcus aureus 33815 infected in in vitro pharmacokinetic model assessed as time required to 99.9% killing at 3 mg/ml using 10^6 CFU/ml inoculum; in short: as §2
Staphylococcus aureus [21] = experiment: Antibacterial activity against methicillin-resistant Staphylococcus aureus 33815 infected in in vitro pharmacokinetic model assessed as reduction in viable count at 3 mg/ml after 36 hrs using 10^6 CFU/ml inoculum; in short: as §2
Staphylococcus aureus [22] = experiment: Antibacterial activity against methicillin-resistant Staphylococcus aureus 33922 infected in in vitro pharmacokinetic model assessed as reduction in viable count at 3 mg/ml after 12 hrs using 10^6 CFU/ml inoculum
Staphylococcus aureus [23] = experiment: Antibacterial activity against methicillin-resistant Staphylococcus aureus 33815 infected in in vitro pharmacokinetic model assessed as time required to 99% killing at 3 mg/ml using 10^6 CFU/ml inoculum; in short: as §2
Staphylococcus aureus [24] = experiment: AUBKC (0 to 48 hrs) in methicillin-resistant Staphylococcus aureus 33922 infected in in vitro pharmacokinetic model at 3 mg/ml using 10^6 CFU/ml inoculum; in short: as §1

Compound: CN[C@H](CC(C)C)C(=O)N[C@H]1C(=O)N[C@@H](CC(N)=O)C(=O)N[C@H]2C(=O)N[C@H]3C(=O)N[C@H](C(=O)N[C@H](C(=O)O)c4cc(O)cc(O)c4-c4cc3ccc4O)[C@H](O)c3ccc(c(Cl)c3)Oc3cc2cc(c3O[C@@H]2O[C@H](CO)[C@@H](O)[C@H](O)[C@H]2O[C@H]2C[C@](C)(N)[C@H](O)[C@H](C)O2)Oc2ccc(cc2Cl)[C@H]1O [VANCOMYCIN]
- log10CFU/ml (Staphylococcus aureus [1]): 2.6
- Time (Staphylococcus aureus [2]): >48 h
- AUBC (Staphylococcus aureus [3]): 54.8 log10CFU/ml.hr
- AUBC (Staphylococcus aureus [4]): 56.7 log10CFU/ml.hr
- log10CFU/ml (Staphylococcus aureus [5]): 4
- log10CFU/ml (Staphylococcus aureus [6]): 2.9
- Time (Staphylococcus aureus [7]): 24 h
- AUBC (Staphylococcus aureus [8]): 61.9 log10CFU/ml.hr
- log10CFU/ml (Staphylococcus aureus [9]): 3
- log10CFU/ml (Staphylococcus aureus [10]): 2
- AUBC (Staphylococcus aureus [11]): 97.4 log10CFU/ml.hr
- log10CFU/ml (Staphylococcus aureus [12]): 1.6
- log10CFU/ml (Staphylococcus aureus [13]): 4.2
- log10CFU/ml (Staphylococcus aureus [14]): 3.2
- Time (Staphylococcus aureus [15]): 12 h
- Time (Staphylococcus aureus [16]): 24 h
- log10CFU/ml (Staphylococcus aureus [17]): 3.3
- AUBC (Staphylococcus aureus [18]): 46.2 log10CFU/ml.hr
- log10CFU/ml (Staphylococcus aureus [19]): 1.8
- Time (Staphylococcus aureus [20]): 12 h
- log10CFU/ml (Staphylococcus aureus [21]): 1.7
- log10CFU/ml (Staphylococcus aureus [22]): 2.2
- Time (Staphylococcus aureus [23]): 12 h
- AUBC (Staphylococcus aureus [24]): 80.1 log10CFU/ml.hr
